Read-outs that look alike come from different tables or passages of the source.

One may read the IC50 as the concentration that inhibits the measured activity by half. Low readings indicate greater potency in that assay, high ones weaker potency in that assay.

The subject of series [1] is human lung carcinoma (A549) cells. In words: MTT cytotoxicity assay in A549 cells. It is filed as cell-based. The settings on record: 72-h exposure, mean ± SD of at least three experiments. In a few lines: (§1)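 Cells kept in DMEM/10% FBS/1% penicillin-streptomycin at 37 °C, 5% CO2. Seeded 1500 (A549) or 2500 (MRC-5) cells/well, 24 h, then 72 h in fresh medium with graded Pt concentrations. Pt(IV) complexes diluted from 10–20 mM DMSO stocks, reference Pt(II) drug from 2 mM PBS stock. MTT 0.8 mg/mL, 4 h; formazan dissolved in DMSO/10% pH 10.5 glycine buffer; A570. Viability normalized to Pt-free wells; IC50 extrapolated from curves. ≥3 independent experiments in triplicate.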
For orientation: Formazan colour is commonly taken as a measure of viable cells.

Series [2] is described as follows: Cyclic voltammetry in DMF. It is filed as physicochemical. The settings on record: for Ep, V vs. Ag/AgCl (peak reduction potential): DMF, 0.1 M (n-Bu4N)PF6, scan rate 100 mV/s; for reduction peak potential: vs. Ag/AgCl, in DMF.
Series [3] concerns human normal lung fibroblasts (MRC-5) cells. In words: MTT cytotoxicity assay in MRC-5 cells. It is filed as cell-based. The settings on record: for cytotoxicity relative to cisplatin / IC50: MRC-5 cells; for IC50: MTT assay, 72-h exposure, mean ± SD of at least three experiments; for factor less cytotoxic in the healthy cells compared to the cancerous cells: MRC-5 vs. A549 IC50. In a few lines: as §1

The conditions of series [4]: cited from earlier work; for peak potential: in water / aqueous media; for Ep, V vs. Ag/AgCl (peak reduction potential): value in parentheses, aqueous solution.
The nature of series [5]: Cyclic voltammetry in aqueous solution. The settings on record: value in parentheses, this work (Figure S3). It is filed as physicochemical.

`CC(C)(C)NC(=O)[O][Pt]([NH2])([NH2])([Cl])([Cl])[O]C(=O)NC(C)(C)C` [Compound 4] displayed an IC50 in series [1] of 1 ± 0.3 µM. Moreover, the “Ep, V vs. Ag/AgCl (peak reduction potential)” value in series [2] is reported as −0.85 V. Moreover, in series [3], the “cytotoxicity relative to cisplatin” value is recorded as “more toxic”, the IC50 is 2.8 ± 0.8 µM and the “factor less cytotoxic in the healthy cells compared to the cancerous cells” value was ~2.
Consider `COc1ccc(NC(=O)[O][Pt]([NH2])([NH2])([Cl])([Cl])[O]C(=O)Nc2ccc(OC)cc2)cc1` [Compound 9], for which the IC50 is 5.3 ± 2.5 µM in series [1] and 9.3 ± 3.2 µM in series [3]. The “Ep, V vs. Ag/AgCl (peak reduction potential)” value in series [2] is −0.72 V.
Turning to `[NH2][Pt]([NH2])([Cl])([Cl])([O]C(=O)NC1CCCC1)[O]C(=O)NC1CCCC1` [Compound 5], in series [1], the midpoint of inhibition, the IC50, lay at 0.6 ± 0.3 µM. Also, the “Ep, V vs. Ag/AgCl (peak reduction potential)” value in series [2] is −0.85 V. For the same compound, in series [3], the “cytotoxicity relative to cisplatin” value was “more toxic”, 2.3 ± 0.7 µM corresponded to half-maximal inhibition (IC50) and the “factor less cytotoxic in the healthy cells compared to the cancerous cells” value is reported as ~2.
As for `N.N.[Cl][Pt][Cl]` [cisplatin, cis-diamminedichloroplatinum(II), reference compound], the results for the IC50 in series [1] and in series [3] were 7 ± 2.6 µM and 4.3 ± 1.3 µM, respectively.
`[NH2][Pt]([NH2])([Cl])([Cl])([O]C(=O)Nc1cccc2ccccc12)[O]C(=O)Nc1cccc2ccccc12` [Compound 11] gave an IC50 in series [1] of 4.3 ± 1.5 µM. Besides, in series [2], the “Ep, V vs. Ag/AgCl (peak reduction potential)” value is reported as −0.63 V and the reduction peak potential is reported as −625 mV. Further, in series [3], the IC50 was 4.8 ± 0.3 µM.
As to `CC(=O)[O][Pt]([NH2])([NH2])([Cl])([Cl])[O]C(C)=O` [Compound 1, c,c,t-[Pt(NH3)2Cl2(O2CCH3)2], reference compound], in series [4], the peak potential was −635 mV and the “Ep, V vs. Ag/AgCl (peak reduction potential)” value was −0.64 V. Also, in series [2], the “Ep, V vs. Ag/AgCl (peak reduction potential)” value is reported as −0.72 V and the reduction peak potential is reported as −722 mV.
Turning to `[NH2][Pt]([NH2])([Cl])([Cl])([O]C(=O)C(F)(F)F)[O]C(=O)C(F)(F)F` [Compound 2, c,c,t-[Pt(NH3)2Cl2(O2CCF3)2]], the results for the “Ep, V vs. Ag/AgCl (peak reduction potential)” value in series [2] and in series [5] were −0.35 V and 0.01 V, respectively. Besides, the reduction peak potential in series [2] is on record as −345 mV.
`[NH2][Pt]([NH2])([Cl])([Cl])([Cl])[Cl]` [Compound 3, cis-[Pt(NH3)2Cl4], reference compound]: in series [4], the peak potential is −260 mV and the “Ep, V vs. Ag/AgCl (peak reduction potential)” value is recorded as −0.26 V. In series [2], the “Ep, V vs. Ag/AgCl (peak reduction potential)” value was −0.45 V and the reduction peak potential is recorded as −454 mV.
`[NH2][Pt]([NH2])([OH])([OH])([Cl])[Cl]` [c,c,t-[Pt(NH3)2Cl2(OH)2]]: the peak potential in series [4] is recorded as −880 mV.

(Values after article PMC3065953 (Inorganic chemistry, 2011).)
